Sampled rows, rich in hits. Any-hit rate of the full collection: about 3.2%.
PLK1 PBD inh: inhibitors of human Plk1 polo box domain binding. inhibition, %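 (tested at about 20 µM)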. P53350. Plk1 PBD phosphopeptide binding, fluorescence polarization. AID 693. 97,000 compounds, 0.13% hits; in the data active = inhibition above about 34%, passing the limit was not always enough
Target sequence (P53350 whole entry, looked up, the tested form may be a part): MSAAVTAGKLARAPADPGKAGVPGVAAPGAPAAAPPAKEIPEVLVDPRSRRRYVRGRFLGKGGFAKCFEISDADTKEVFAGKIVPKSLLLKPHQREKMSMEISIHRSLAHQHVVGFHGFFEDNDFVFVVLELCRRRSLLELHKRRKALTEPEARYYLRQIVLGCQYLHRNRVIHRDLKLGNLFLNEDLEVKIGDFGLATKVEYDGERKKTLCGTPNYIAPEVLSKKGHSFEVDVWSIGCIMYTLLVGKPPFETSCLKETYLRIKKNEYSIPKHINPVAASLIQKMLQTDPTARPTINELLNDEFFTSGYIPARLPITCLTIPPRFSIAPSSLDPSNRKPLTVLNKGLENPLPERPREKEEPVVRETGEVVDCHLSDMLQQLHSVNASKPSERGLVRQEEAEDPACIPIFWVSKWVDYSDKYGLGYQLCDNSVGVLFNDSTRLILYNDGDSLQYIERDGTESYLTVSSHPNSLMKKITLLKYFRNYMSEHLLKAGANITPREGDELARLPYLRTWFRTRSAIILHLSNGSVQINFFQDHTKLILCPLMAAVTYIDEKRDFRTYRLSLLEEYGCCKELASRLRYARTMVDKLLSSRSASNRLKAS
FAK blocker: blocks human focal adhesion kinase activity; 97,000 compounds, 0.84% hits; Q05397; inhibition, %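 (tested at 7 µM)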; biochemical FAK kinase activity assay; in the data active = inhibition above about 19%
hDAT+cocaine: human DAT dopamine uptake with cocaine, either direction | Q01959 | LLC-PK1 hDAT cells, [14C]-dopamine uptake with cocaine IC80; actives deviate in either direction | B-score at 10 µM | 110,000 compounds, 1.3% hits | AID 449768;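 active = Z score or B-score, a plate-position-corrected score, falls beyond the plate's 99.7% confidence bounds, in either direction; inactive = both scores lie inside the 99.7% bounds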
EphB4 antag: antagonists of human EphB4-ephrin-B2 interaction | P54760 | EphB4 LBD / TNYL-RAW-Alexa532 peptide, fluorescence polarization | inhibition, % at 7 µM | 97,000 compounds, 0.15% hits;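 active = inhibition above the screen-wide mean inhibition plus 3 SD, cut at about 15% in these data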
Rev-RRE block: inhibitors of HIV-1 Rev-RRE RNA interaction; P05866; inhibition, % at 8 µM; AID 704; 97,000 compounds, 0.79% hits; Rev peptide-RRE RNA binding, FRET;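 active = inhibition above the screen-wide mean plus 3 SD, cut at about 35% in these data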
Target sequence (P05866 whole entry, looked up): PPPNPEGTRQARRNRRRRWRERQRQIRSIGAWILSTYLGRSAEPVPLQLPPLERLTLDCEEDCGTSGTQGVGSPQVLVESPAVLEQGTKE
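Probe or stimulus: fluorescein-Rev peptide as binding partner; assay system: Cy5-tagged RRE RNA duplex with fluorescein-tagged Rev peptide; timing: 5 min compound–RNA preincubation, then 15 min with peptide, 25 °C; medium: HEPES pH 7.5 buffer with KCl, MgCl2, NaCl and EDTA; signal: fluorescein-to-Cy5 FRET, 480 nm excitation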
PLK1 kinase inh: blocks human PLK1 kinase activity; P53350; recombinant PLK1 kinase, TR-FRET peptide phosphorylation; inhibition, % at 10 µM; 97,000 compounds, 0.53% hits; AID 619;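 active = inhibition of 50% or more in the single-concentration screen; inactive = inhibition below 50%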
Large screens that a line does not name were inactive; [ ] = another dose, or the depositor's remark.

COc1ccc(C2C=C(c3ccccc3)Nc3nc(NC(C)=O)nn32)cc1 (stereo unspecified)	Rev-RRE block 42.4
CCOC(=O)Cc1[nH]nc2c1C(c1ccoc1)C(C#N)=C(N)O2 (stereo unspecified)	none
O=c1[nH]c(SCc2n[nH]c(=S)n2-c2ccccc2)nc2sc3c(c12)CCC3	none
COC(C[C@@H]1O[C@H]1C(=O)[C@@H](C)OCc1ccccc1)OC	none (no result: PLK1 PBD inh, FAK blocker, EphB4 antag, Rev-RRE block, PLK1 kinase inh)
CCOc1ccc(N2C(=O)c3ccccc3C2=O)cc1	none
Cc1ccc(F)c([C@H]2C3C=CCC(c4ccccc4)C3C(=O)N2Cc2ccccc2)c1 (stereo partly specified)	none (no result: PLK1 PBD inh, FAK blocker, EphB4 antag, Rev-RRE block, PLK1 kinase inh)
COc1ccc(C2C(C(C)=O)=C(O)C(=O)N2c2cccnc2)cc1OC (stereo unspecified)	none
Cc1ccsc1C1NC(=O)c2c(sc3c2CCN(C)C3)N1 (stereo unspecified)	Rev-RRE block 100[fluorescence artefact?]
COc1ccc(Cc2nc3ccc(S(=O)(=O)N4CCOCC4)cc3[nH]2)cc1OC	none
Cc1ccsc1C(=O)Nc1nnc(-c2ccco2)o1	none
Cc1oc(-c2ccccc2F)nc1CS(=O)CC(=O)NCc1cccs1 (stereo unspecified)	PLK1 kinase inh 62
Cc1n[nH]c(C)c1CCc1nc2c3ccccc3nc(SCC(N)=O)n2n1	none
CCOC(=O)c1ccc(N2C(=O)CC(N3CCN(C(=O)c4ccco4)CC3)C2=O)cc1 (stereo unspecified)	hDAT+cocaine 2.56
Cc1ccc(NC(=O)C2CCCN2S(=O)(=O)c2ccc3c(c2)CCC(=O)N3)cc1Cl (stereo unspecified)	PLK1 kinase inh 67
COc1ccc(C2=CC(c3ccc(C)cc3)n3nnnc3N2)cc1 (stereo unspecified)	Rev-RRE block 46.8
C=CCSc1nnc(-c2c[nH]c3ccccc23)n1CCOC	none
CC(NC(=O)CN1CCCC1)C12CC3CC(CC(C3)C1)C2 (stereo unspecified)	hDAT+cocaine -5.6
COc1ccc(-c2cc3nc(C)cc(N)n3n2)cc1	hDAT+cocaine -8.43
O=C(/C=C/c1ncc(C(F)(F)F)cc1Cl)OCc1ccccc1	none
CCCCNC(=O)CS(=O)Cc1nc(-c2cccs2)oc1C (stereo unspecified)	PLK1 kinase inh 59
CCOc1ccc(-n2cc(C(=O)NCc3ccco3)c3cc(OC)c(OC)cc3c2=O)cc1	none
CCOc1ccc(-n2cc(C(=O)N3CCCCCC3)c3cc(OC)c(OC)cc3c2=O)cc1	hDAT+cocaine 2.86
O=[N+]([O-])c1ccc(N/N=C/c2c[nH]c3ccccc23)c(S(=O)(=O)Nc2ccc(Cl)cc2)c1	Rev-RRE block 65[fluorescence artefact?] (no result: hDAT+cocaine)
COc1ccccc1N1CCN(C(=O)CCNS(=O)(=O)c2ccc(Br)s2)CC1	hDAT+cocaine -3.9
COc1ccc(C2C(C(=O)c3cccs3)=C(O)C(=O)N2c2nnc(C)s2)cc1OC (stereo unspecified)	Rev-RRE block 106.7[fluorescence artefact?]
Cc1[nH]c(=O)c(C#N)c2c1CSC(C)(C)C2	hDAT+cocaine -2.5
O=C(CCCCCNc1nc(=S)[nH]c2ccccc12)N1CCN(c2ccccn2)CC1	hDAT+cocaine 2.8
CCN(CC)c1ccc2cc(C(N)=O)c(=O)oc2c1	Rev-RRE block 41.3
CCOC(=O)C1CCCN(c2c(Nc3ccc(OCC)cc3)c(=O)c2=O)C1 (stereo unspecified)	none
CCOC(=O)Cc1cc(OC)c(OC)cc1Cc1cc(OC)c(OC)cc1CC(=O)OCC	none
O=C(Cc1cccc2ccccc12)N/N=C/c1ccc(Sc2nc3ccccc3s2)o1	none
COc1ccc(NC(=O)CCCCn2c(=O)[nH]c3ccccc3c2=O)cc1	hDAT+cocaine -7.72
CC(=O)N(/N=C1\Sc2ccccc2C1=O)c1ccc(C)cc1C	none
C/C(N)=C(/C#N)C(=O)COC(=O)COc1ccc(Cl)cc1C	none
CCOC(=O)/C(=N/Nc1ccc(Cl)cc1)S(=O)(=O)c1ccc(Cl)cc1	none
NC(=O)c1nsc(C(=O)N(CC(=O)NCc2ccco2)c2ccccc2F)c1N	FAK blocker 23.7
CN(C)S(=O)(=O)N(CC(=O)Nc1cccc(F)c1)c1ccccc1	none
CCOC(=O)/C(C(=O)Nc1ccccc1Cl)=C1/NC(C)(C)Cc2ccccc21	hDAT+cocaine 2.8
Cc1cc(Br)cc(C)c1NC(=S)NC(=O)CC(C)C	hDAT+cocaine -8
CCOC(=O)CC(=O)CSc1nc2ccc(C)cc2cc1C#N	Rev-RRE block 94[fluorescence artefact?]
O=C(c1ccc(Cl)cc1)N1CCC(O)(CSc2ccc(Cl)cc2Cl)CC1	none
O=C(CC(O)(c1ccccc1)C(F)(F)F)c1cccs1 (stereo unspecified)	EphB4 antag 30.7[fluorescence artefact?]
Cc1cccc(NC(=O)Cn2c(C)c(C#N)c3ccccc32)c1C	none
COc1ccc(/C=N/NS(=O)(=O)c2ccccc2)cc1OS(=O)(=O)c1ccc(C)cc1	none
COCc1[nH]nc2c1C(c1ccc(OC)cc1)C(C#N)=C(N)O2 (stereo unspecified)	none
CCO[C@H]1OC(C(=O)NC2CC2)=C[C@@H](c2coc3ccccc3c2=O)[C@@H]1CCCO	none (no result: PLK1 PBD inh, FAK blocker, EphB4 antag, Rev-RRE block, PLK1 kinase inh)
CCN(CC)c1ccc2cc(C=O)c(=O)oc2c1	Rev-RRE block 140.0[fluorescence artefact?]
COc1ccccc1C1/C(=C(\O)c2c(C)nc3c(C)cccn23)C(=O)C(=O)N1CCCN(C)C (stereo unspecified)	none (no result: hDAT+cocaine)
O=C(C1=C[C@@H](C2CCCCC2)C[C@@H](OCCCCO)O1)N1CCN(Cc2ccc3c(c2)OCO3)CC1	none (no result: PLK1 PBD inh, FAK blocker, EphB4 antag, Rev-RRE block, PLK1 kinase inh)
CC(CCc1ccco1)NC(=O)Nc1cccc(F)c1 (stereo unspecified)	hDAT+cocaine -2.6
CCOC(=O)C1=C(CCc2ccccc2)NC(=O)NC1c1ccc(C#N)cc1 (stereo unspecified)	none (no result: PLK1 PBD inh, FAK blocker, EphB4 antag, Rev-RRE block, PLK1 kinase inh)
O=C(C1CC1)N1CCc2cc(Br)cc(S(=O)(=O)NCC3COc4ccccc4O3)c21 (stereo unspecified)	none (no result: PLK1 PBD inh, FAK blocker, EphB4 antag, Rev-RRE block, PLK1 kinase inh)
CCOC(=O)CSc1nc(N2CCOCC2)c2c(c1C#N)CC(C)(C)N(C)C2	none
Oc1c(Cl)cc(Cl)cc1/C=N/c1nccs1	hDAT+cocaine 4.36
O=c1c(/C=C(\O)c2ccc(F)cc2)nc2ccccc2n1-c1ccccc1	Rev-RRE block 127[fluorescence artefact?]
CCOc1ccc2nc(SCC(=O)Nc3ccc4c(c3)OCCO4)[nH]c2c1	none
Cn1c(SCc2c(F)cccc2Cl)nnc1-c1cccs1	hDAT+cocaine 2.3
COc1cc(NC(=O)C2CCCN2S(=O)(=O)c2ccc3c(c2)CCC(=O)N3)cc(OC)c1 (stereo unspecified)	none
CC(C)C(NC(=O)C1CCCCC1)C(=O)NC1CCN(Cc2ccccc2)CC1 (stereo unspecified)	none
COc1ccc(-c2cn3nc4c(nc3n2)CCCC4)cc1	Rev-RRE block 97.9[fluorescence artefact?] (no result: hDAT+cocaine)
COCc1nnc(NC(=O)CC(c2ccccc2)c2ccccc2)s1	EphB4 antag 17 (no result: hDAT+cocaine)
COc1ccc(C2C=C(c3ccc(C)cc3)Nc3ncnn32)cc1 (stereo unspecified)	Rev-RRE block 56.0 (no result: hDAT+cocaine)
Cc1ccc(C2C(C#N)=C(N)Oc3c2c(=O)n(C)c(=O)n3C)cc1 (stereo unspecified)	none
CCCC(=O)Nc1nnc(Sc2ccc(N(C)C)cc2)s1	none
